Experimental data from PMC8569940 (European journal of medicinal chemistry, 2020).

Key:
MDA-MB-231 cells = assay: Apoptosis detection assay; format: cell-based, human
Method in brief: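 MDA-MB-231 cells seeded at 5 × 10^5 cells/mL in six-well plates. Treated with test compound at different concentrations for 24 h (48 h per results text); combretastatin A4 as positive control. Cells trypsinised, washed twice in cold PBS, resuspended in binding buffer, then stained with annexin V-FITC 15 min at room temperature. PI added for a further 15 min in the dark. Read by flow cytometry.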

Kunming mice = assay: Acute toxicity study, single intraperitoneal dose; format: in vivo
Method in brief: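 Kunming mice, four groups of 8 (half male, half female), each given one intraperitoneal injection of test compound at 10, 20 or 40 mg/kg or vehicle. Mortality and clinical signs in eyes, skin and fur recorded. Body weights measured daily after treatment. Mice dissected to check for ascites and liver volume.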

4T1 tumor = assay: In vivo antitumor effect, orthotopic 4T1 tumor-bearing mice; conditions: 2 mg/kg, in comparison with the control group
AURKA = molecular target: T1, AURKA (Homo sapiens, UniProt O14965); assay: Enzyme inhibition AURKA; format: biochemical; conditions: tested at 100 μM
T1 sequence (O14965 1-403): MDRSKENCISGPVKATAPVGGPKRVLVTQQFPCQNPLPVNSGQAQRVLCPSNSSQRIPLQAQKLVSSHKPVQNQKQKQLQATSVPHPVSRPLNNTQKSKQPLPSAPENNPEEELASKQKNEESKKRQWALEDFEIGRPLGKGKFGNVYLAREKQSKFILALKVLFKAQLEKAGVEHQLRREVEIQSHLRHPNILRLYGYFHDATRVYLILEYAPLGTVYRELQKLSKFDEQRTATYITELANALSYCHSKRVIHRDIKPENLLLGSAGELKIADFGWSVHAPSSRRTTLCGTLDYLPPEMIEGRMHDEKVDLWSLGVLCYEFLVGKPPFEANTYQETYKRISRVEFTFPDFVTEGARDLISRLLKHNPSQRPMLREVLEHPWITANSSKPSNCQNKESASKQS

MAPK10 = MAPK10 (Homo sapiens, UniProt P53779); assay: Enzyme inhibition MAPK10; format: biochemical; conditions: tested at 100 μM
Sequence of MAPK10 (P53779 whole entry): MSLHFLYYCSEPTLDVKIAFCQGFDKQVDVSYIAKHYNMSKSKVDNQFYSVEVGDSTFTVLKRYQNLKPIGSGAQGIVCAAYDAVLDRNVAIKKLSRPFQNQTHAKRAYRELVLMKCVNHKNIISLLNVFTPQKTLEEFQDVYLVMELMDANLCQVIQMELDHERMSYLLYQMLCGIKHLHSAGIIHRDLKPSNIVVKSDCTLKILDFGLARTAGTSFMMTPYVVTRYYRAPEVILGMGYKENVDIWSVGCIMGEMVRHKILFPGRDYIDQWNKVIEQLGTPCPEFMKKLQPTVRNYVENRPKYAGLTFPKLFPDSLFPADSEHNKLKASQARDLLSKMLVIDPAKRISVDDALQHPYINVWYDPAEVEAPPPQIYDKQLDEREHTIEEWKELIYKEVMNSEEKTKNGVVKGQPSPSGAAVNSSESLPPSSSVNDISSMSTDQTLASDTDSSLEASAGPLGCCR

JAK2 = JAK2 (Homo sapiens, UniProt O60674); assay: Enzyme inhibition JAK2; format: biochemical
Sequence of JAK2 (O60674 whole entry): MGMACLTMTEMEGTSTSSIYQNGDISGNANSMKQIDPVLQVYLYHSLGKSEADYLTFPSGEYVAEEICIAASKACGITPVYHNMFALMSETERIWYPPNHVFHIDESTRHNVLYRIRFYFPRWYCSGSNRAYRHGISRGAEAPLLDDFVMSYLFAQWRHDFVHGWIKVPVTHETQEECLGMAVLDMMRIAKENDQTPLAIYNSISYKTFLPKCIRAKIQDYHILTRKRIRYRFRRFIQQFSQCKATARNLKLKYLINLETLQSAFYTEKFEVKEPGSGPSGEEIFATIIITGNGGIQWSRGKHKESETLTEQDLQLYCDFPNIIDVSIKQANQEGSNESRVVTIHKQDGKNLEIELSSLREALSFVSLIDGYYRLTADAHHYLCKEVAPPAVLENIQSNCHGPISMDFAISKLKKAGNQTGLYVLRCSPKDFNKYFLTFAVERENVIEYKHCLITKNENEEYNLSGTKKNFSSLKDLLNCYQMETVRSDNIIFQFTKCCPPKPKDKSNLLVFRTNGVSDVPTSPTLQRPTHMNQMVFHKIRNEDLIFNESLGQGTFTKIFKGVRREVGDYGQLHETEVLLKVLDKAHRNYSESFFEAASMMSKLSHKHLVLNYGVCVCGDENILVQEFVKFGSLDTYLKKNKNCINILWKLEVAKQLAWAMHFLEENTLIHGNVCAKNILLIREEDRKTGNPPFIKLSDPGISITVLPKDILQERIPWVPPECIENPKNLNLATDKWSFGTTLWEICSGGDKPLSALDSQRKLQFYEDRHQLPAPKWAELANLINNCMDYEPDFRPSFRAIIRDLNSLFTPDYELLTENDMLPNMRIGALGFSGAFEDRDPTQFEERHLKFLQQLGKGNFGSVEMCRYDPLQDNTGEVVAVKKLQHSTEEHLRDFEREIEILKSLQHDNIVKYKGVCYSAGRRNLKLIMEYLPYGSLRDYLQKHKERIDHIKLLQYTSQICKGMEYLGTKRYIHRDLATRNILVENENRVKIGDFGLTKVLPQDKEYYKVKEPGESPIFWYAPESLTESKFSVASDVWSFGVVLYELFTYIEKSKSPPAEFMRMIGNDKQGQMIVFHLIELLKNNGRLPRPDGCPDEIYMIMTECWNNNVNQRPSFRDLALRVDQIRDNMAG

[1] = female mice, highest dose group (40 mg/kg)

SMILES: O=C1C=CC2(C=C1)OCC(=O)N2c1nc(-c2cccc3ccccc23)nn1-c1ccccc1 [Compound 6a, 4-(3-(Naphthalen-1-yl)-1-phenyl-1H-1,2,4-triazol-5-yl)-1-oxa-4-azaspiro[4.5] deca-6,9-diene-3,8-dione]
- early and late apoptosis (MDA-MB-231 cells; MDA-MB-231, 1 μM): induced both early and late apoptosis
- induction of cell apoptosis (MDA-MB-231 cells; MDA-MB-231, 48 h of treatment): induce cell apoptosis in a dose-dependent manner
- toxicity to the major organ in mice (Kunming mice; 20 mg/kg): no apparent toxicity
- clinical signs in the eyes, skin, and fur (Kunming mice; 40 mg/kg): no remarkable clinical signs
- ascites at dissection (Kunming mice; [1]): Ascites were detected
- liver volume at dissection (Kunming mice; [1]): decreased liver volume
- gain of bodyweight (Kunming mice; highest dose group (40 mg/kg)): lower than the other three groups
- mortality (Kunming mice; single dose 10, 20, 40 mg/kg i.p.): No mortality occurred
- size of the spleen and liver (4T1 tumor): enlarged
- effect on AURKA (AURKA): did not have any significant effect
- effect on MAPK10 (MAPK10): did not have any significant effect
- inhibition on the Janus kinases 2 (JAK2): weak inhibition
- IC50 (JAK2; Inhibitory effect (IC50) JAK2 Repeat 1, Repeat 1): 41.3 µM
- IC50 (JAK2; Inhibitory effect (IC50) JAK2 Repeat 2, Repeat 2): 76.6 µM
